This is an account of results in ChEMBL document CHEMBL1649518, “Safety and outcomes of open-label deferasirox iron chelation therapy for mucormycosis” (Antimicrob Agents Chemother, 2009).

What all share (format): organism-based
Common to all, as to parameters: route oral
Holding throughout (conditions): in vivo, 336 h

For data set [1], the system named is Homo sapiens. Nature of the data set: Toxicity in patient with mucormycosis assessed as glucose level at 5 to 20 mg/kg/day, po for 14 days (reference value: 131 mg/dl). The method, boiled down: (§1)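 Open-label deferasirox given to patients with mucormycosis. One patient with coexisting hepatic disease received 5 mg/kg of body weight/day for 20 days. Laboratory values were reported as medians (interquartile range) at diagnosis, at start of deferasirox, at end of deferasirox, and at a final time point.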

For data set [2], the system named is Homo sapiens. Kind of data set: Toxicity in patient with mucormycosis assessed as platelet count at 5 to 20 mg/kg/day, po for 14 days (reference value: 217/uL). The procedure, abridged: as §1
Data set [3] concerns Homo sapiens. Nature of the data set: Toxicity in patient with mucormycosis assessed as total bilirubin level at 5 to 20 mg/kg/day, po for 14 days (reference value: 0.8 mg/dl). The method, boiled down:
as §1

The test system of data set [4] is Homo sapiens. Nature of the data set: Toxicity in patient with mucormycosis assessed as blood urea nitrogen level at 5 to 20 mg/kg/day, po for 14 days (reference value: 34 mg/dl). The method, boiled down:
as §1

For data set [5], the system named is Homo sapiens. Nature of the data set: Toxicity in patient with mucormycosis assessed as alkaline phosphatase level at 5 to 20 mg/kg/day, po for 14 days (reference value: 126 U/l). The method, boiled down:
as §1

For data set [6], the system named is Homo sapiens. Kind of data set: Toxicity in patient with mucormycosis assessed as hemoglobin level at 5 to 20 mg/kg/day, po for 14 days (reference value: 9 mg/dl). The method, boiled down: as §1
Data set [7] concerns Homo sapiens. Kind of data set: Toxicity in patient with mucormycosis assessed as alanine transaminase level at 5 to 20 mg/kg/day, po for 14 days (reference value: 21 U/l). The procedure, abridged:
as §1

The subject of data set [8] is Homo sapiens. Kind of data set: Toxicity in patient with mucormycosis assessed as WBC count at 5 to 20 mg/kg/day, po for 14 days (reference value: 8.1/uL). The method, boiled down:
as §1

The subject of data set [9] is Homo sapiens. Nature of the data set: Toxicity in patient with mucormycosis assessed as creatinine level at 5 to 20 mg/kg/day, po for 14 days (reference value: 1.6 mg/dl). The method, boiled down:
as §1

Data set [10] relates to Homo sapiens. Nature of the data set: Toxicity in patient with mucormycosis assessed as absolute neutrophil count at 5 to 20 mg/kg/day, po for 14 days (reference value: 5.2/uL). The procedure, abridged: as §1
For data set [11], the system named is Homo sapiens. Kind of data set: Toxicity in patient with mucormycosis assessed as aspartate transaminase level at 5 to 20 mg/kg/day, po for 14 days (reference value: 27 U/l). The procedure, abridged: as §1

Consider `O=C(O)c1ccc(-n2nc(-c3ccccc3O)nc2-c2ccccc2O)cc1` [DEFERASIROX], for which the Activity in data set [1] was 104 mg/dL; in [2], 199 10^3 cells/µL; in data set [3], 0.6 mg/dL; in data set [4], 43 mg/dL; in data set [5], 314 U/L; in data set [6], 9 g/dL. Besides, the Activity was 49 U/L in data set [7]; 10.8 10^3 cells/µL in data set [8]; 1.9 mg/dL in data set [9]; 5.4 10^3 cells/µL in [10]; 28 U/L in [11].
